pKi: −log10 of the molar value.
How the values were obtained:
[1] = target: T1, Sodium channel alpha subunits; brain (Types I, II, III) (Rattus norvegicus, UniProt P04775+P04774+P08104); assay: Inhibitory effect against veratridine-induced glutamate release from rat brain slices; format: functional
Outline: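 Cross-chopped 0.2 mm slices of Chbb:Thom rat cortex or striatum preincubated 45 min at 37 °C in oxygenated Krebs–Henseleit buffer pH 7.4 with glucose, EDTA and ascorbate. Then 15 min with or without 3 μM veratridine, drug present throughout. After centrifugation, supernatant glutamate measured by HPLC with fluorimetric detection; protein by Coomassie.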

[2] = target: T1, Sodium channel alpha subunits; brain (Types I, II, III); assay: Displacement of [3H]BTX from sodium channel of rat cerebral cortex synaptosomes; format: subcellular
Outline: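 Synaptosomal membranes from rat cerebral cortex incubated 1 h at 37 °C with 1 nmol/L [3H]BTX-B in choline Cl/HEPES-Tris buffer pH 7.4 containing glucose, KCl and MgSO4, plus scorpion venom. Nonspecific binding defined with 100 μmol/L aconitine. Stopped by vacuum filtration through glass fiber and two buffer washes.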

Mus musculus [3] = species on record: Mus musculus; assay: Ability to block convulsions in the maximal electroshock test (MES) in mice; format: functional
Outline: (§1)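 Male OF1 mice, groups of 10, given several doses sc; electroshock 20 mA/50 Hz/200 ms through eye electrodes 15 min after injection. Score is the percentage of animals free of tonic convulsions. ID50 for inhibition of tonic seizures obtained by log-probit analysis over three to four doses.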

[4] = target: T2, Sodium channel alpha subunits; brain (Types I, II, III) (Rattus norvegicus) (UniProt P04775+P04774+P08104); assay: Percent inhibition of veratridine-induced glutamate release in rat brain slices at 10000 nmol/L; format: functional, tissue-based
T2 sequence (P04775 whole entry, looked up, other chains not shown): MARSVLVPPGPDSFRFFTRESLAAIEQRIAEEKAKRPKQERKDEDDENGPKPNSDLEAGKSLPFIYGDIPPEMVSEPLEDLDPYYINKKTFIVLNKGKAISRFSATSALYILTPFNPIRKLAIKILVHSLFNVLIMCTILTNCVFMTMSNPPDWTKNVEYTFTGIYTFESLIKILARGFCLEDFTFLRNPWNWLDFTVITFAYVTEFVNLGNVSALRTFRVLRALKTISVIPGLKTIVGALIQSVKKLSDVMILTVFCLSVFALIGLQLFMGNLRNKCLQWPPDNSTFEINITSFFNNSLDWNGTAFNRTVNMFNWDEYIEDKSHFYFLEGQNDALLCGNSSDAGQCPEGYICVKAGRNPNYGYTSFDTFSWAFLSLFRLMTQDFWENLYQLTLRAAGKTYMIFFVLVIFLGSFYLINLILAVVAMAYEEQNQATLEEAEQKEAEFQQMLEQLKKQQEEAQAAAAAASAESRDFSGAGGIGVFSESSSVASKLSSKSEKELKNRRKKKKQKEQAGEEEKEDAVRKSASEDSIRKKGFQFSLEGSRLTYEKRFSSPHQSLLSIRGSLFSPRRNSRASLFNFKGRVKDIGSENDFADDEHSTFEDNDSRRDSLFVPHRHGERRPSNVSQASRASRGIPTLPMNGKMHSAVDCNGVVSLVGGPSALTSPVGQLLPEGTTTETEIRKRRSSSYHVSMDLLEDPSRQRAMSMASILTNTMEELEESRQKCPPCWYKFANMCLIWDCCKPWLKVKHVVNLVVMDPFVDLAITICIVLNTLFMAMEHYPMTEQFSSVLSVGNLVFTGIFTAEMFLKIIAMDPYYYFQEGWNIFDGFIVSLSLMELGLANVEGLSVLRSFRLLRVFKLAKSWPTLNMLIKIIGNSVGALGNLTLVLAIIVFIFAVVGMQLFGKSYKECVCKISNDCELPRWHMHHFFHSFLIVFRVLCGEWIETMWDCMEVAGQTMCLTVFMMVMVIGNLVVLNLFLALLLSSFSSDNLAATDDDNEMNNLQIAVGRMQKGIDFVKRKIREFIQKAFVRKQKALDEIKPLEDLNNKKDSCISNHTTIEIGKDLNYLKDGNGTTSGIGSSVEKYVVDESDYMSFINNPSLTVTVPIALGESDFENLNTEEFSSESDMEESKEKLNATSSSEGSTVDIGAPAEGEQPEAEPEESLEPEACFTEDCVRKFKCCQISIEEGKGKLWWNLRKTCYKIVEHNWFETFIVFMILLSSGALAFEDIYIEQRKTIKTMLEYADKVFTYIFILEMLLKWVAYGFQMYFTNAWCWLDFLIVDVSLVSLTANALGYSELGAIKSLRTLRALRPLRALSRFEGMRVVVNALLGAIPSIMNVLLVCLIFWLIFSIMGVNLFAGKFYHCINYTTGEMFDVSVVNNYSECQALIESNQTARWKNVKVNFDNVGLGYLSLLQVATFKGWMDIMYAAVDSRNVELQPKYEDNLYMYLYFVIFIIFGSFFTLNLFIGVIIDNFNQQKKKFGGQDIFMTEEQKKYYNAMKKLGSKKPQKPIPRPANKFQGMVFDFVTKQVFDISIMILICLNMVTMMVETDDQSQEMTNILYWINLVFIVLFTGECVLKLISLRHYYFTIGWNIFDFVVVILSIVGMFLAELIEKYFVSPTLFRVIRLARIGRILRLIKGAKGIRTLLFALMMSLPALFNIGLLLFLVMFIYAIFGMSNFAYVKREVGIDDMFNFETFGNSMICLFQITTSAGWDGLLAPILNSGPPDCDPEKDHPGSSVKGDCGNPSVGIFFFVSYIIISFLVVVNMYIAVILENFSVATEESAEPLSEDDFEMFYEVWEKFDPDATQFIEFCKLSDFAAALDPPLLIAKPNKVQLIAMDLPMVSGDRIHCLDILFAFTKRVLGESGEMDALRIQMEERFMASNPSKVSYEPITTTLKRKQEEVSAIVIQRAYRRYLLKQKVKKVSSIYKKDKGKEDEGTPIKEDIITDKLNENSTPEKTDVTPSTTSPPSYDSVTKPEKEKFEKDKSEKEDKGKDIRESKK
T2 sequence (P08104 whole entry, looked up, other chains not shown): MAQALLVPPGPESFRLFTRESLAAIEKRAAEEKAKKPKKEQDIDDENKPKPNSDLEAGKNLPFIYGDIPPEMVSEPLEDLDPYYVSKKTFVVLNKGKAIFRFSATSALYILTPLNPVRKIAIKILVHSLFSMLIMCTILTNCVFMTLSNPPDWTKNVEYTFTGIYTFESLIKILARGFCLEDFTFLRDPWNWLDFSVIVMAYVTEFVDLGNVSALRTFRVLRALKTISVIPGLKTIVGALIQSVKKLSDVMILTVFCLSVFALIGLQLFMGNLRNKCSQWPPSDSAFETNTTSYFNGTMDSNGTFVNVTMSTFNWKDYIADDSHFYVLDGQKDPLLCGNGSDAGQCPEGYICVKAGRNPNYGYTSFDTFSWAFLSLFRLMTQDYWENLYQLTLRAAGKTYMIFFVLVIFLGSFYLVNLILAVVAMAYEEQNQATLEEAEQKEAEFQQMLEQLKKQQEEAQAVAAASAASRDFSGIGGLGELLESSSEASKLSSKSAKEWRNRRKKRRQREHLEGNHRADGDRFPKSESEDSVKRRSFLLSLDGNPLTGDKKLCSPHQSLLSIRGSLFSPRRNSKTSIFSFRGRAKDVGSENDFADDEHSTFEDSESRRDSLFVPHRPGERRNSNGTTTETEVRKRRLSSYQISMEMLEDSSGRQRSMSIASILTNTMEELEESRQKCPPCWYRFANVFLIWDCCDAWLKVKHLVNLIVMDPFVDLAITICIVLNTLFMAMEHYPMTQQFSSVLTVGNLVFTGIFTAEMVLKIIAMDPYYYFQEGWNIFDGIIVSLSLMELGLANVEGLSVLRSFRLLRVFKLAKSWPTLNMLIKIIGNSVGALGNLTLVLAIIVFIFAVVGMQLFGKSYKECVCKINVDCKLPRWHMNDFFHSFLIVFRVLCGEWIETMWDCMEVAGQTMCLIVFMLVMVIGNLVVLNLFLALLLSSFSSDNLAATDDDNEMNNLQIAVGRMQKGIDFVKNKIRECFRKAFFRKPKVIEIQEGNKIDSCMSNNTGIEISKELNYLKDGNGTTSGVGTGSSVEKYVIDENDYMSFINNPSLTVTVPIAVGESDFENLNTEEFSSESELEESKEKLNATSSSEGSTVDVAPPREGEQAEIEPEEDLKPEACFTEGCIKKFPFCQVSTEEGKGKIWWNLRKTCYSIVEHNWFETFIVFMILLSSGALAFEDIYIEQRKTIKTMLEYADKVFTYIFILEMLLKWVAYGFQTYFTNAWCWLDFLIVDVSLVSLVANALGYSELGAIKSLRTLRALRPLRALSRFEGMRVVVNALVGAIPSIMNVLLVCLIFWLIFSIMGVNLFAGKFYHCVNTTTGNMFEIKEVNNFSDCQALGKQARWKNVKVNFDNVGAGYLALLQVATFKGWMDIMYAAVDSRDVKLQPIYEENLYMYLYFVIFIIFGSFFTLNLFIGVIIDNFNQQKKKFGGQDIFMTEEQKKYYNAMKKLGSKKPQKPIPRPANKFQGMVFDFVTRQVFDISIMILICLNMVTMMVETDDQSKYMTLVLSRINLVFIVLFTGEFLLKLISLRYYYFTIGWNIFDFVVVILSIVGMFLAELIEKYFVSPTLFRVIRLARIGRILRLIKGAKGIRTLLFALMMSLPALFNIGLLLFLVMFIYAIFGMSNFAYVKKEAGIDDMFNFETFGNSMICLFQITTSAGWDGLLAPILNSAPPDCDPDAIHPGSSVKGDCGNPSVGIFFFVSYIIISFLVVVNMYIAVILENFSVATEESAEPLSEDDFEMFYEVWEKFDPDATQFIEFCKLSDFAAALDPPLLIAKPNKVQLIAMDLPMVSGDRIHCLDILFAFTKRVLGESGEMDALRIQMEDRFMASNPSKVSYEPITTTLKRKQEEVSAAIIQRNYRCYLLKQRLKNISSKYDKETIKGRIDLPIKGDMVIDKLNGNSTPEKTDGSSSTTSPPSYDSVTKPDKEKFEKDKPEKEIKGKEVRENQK

[5] = target: T2, Sodium channel alpha subunits; brain (Types I, II, III) (Rattus norvegicus); assay: Percent inhibition of [3H]BTX displacement at 10000 nmol/L; format: protein assay
Mus musculus [6] = species on record: Mus musculus; assay: Percent of mice that did not develop tonic convulsion in the maximal electroshock test (MES); format: functional; outline: as §1
[7] = target: T3, Voltage-gated L-type calcium channel (Rattus norvegicus, UniProt P22002+Q02485+P27732); assay: Displacement of DHP from L-type calcium channel binding site; format: protein assay
[8] = target: T3, Voltage-gated L-type calcium channel; assay: Displacement of verapamil from L-type calcium channel binding site; format: protein assay
[9] = target: T3, Voltage-gated L-type calcium channel; assay: Displacement of diltiazem from L-type calcium channel binding site; format: protein assay
[10] = target: T1, Sodium channel alpha subunits; brain (Types I, II, III); assay: Displacement of [3H]-TTX from sodium channel of rat cerebral cortex synaptosomes; format: subcellular
[11] = target: T3, Voltage-gated L-type calcium channel; assay: Displacement of dihydropyridine (DHP) from the L-type calcium channel binding site; format: protein assay
Mus musculus [12] = species on record: Mus musculus; assay: Ability to block convulsions in the maximal electroshock test(MES) in mice; format: functional; settings: read-out: ID50 (the source's name); outline: as §1
[13] = read-out: ID50 (the source's name)

Compound | IC50 [1] | pKi [2] | ED50 (Mus musculus [3]; [13]) [mg/kg] | also measured
Cc1ccc(-c2nc(CN3CCN(C(c4ccccc4)c4ccccc4)CC3)c(C)[nH]2)cc1 [LIFARIZINE] | 494 nmol/L | 6.59 | – | –
CC1[C@H]2Cc3c(O)cccc3C1(C)CCN2C[C@@H](C)OCc1ccccc1 (stereo partly specified) | 452 nmol/L | 6.82 | 3.1 | –
CO[C@@H](C)CN1CCC2(C)c3cccc(O)c3C[C@H]1C2(C)C | > 10000 nmol/L | 5.00 | – | inhibition [4]: 25%; inhibition [5]: 52%
CO[C@H](C)CN1CCC2(C)c3cccc(O)c3C[C@H]1C2(C)C | > 10000 nmol/L | 5.00 | – | inhibition [4]: 42%; inhibition [5]: 48%
C[C@@H](CN1CCC2(C)c3ccc(O)cc3C[C@H]1C2(C)C)Oc1ccccc1 | 6464 nmol/L | 5.82 | > 100 | Animals (Mus musculus [6]): 0%
C[C@H](CN1CCC2(C)c3ccc(O)cc3C[C@H]1C2(C)C)Oc1ccccc1 | 6340 nmol/L | 6.06 | – | –
C[C@@H](CN1CCC2(C)c3ccc(O)cc3C[C@@H]1C2(C)C)OCc1ccccc1 | 2300 nmol/L | 6.51 | 10.1 | –
CC(CN1CCC2(C)C[C@@H]1Cc1c(O)cccc12)OCc1ccccc1 (stereo partly specified) | 255 nmol/L | 7.33 | 2.2 | –
CO[C@@H](C)CN1CCC2(C)c3ccccc3C[C@@H]1C2(C)C | ~ 10000 nmol/l | 5.33 | – | inhibition [4]: 52%
C[C@@H](CN1CCC2(C)c3ccc(O)cc3C[C@H]1C2(C)C)OCc1ccccc1 | 4516 nmol/L | 5.73 | > 100 | Mice (Mus musculus [6]): 30%
C[C@@H](CN1CCC2(C)c3cccc(O)c3C[C@@H]1C2(C)C)OCc1ccccc1 | 322 nmol/L | 7.37 | 6.1 | Ki [7]: > 10000 nM l-1; Ki [8]: 449 nM l-1; Ki [9]: 660 nM l-1; Ki [10]: > 10000 nM l-1
CC12CCN(CCc3ccccc3)[C@@H](Cc3cc(O)ccc31)C2(C)C | 5029 nmol/L | 5.89 | – | –
C[C@@H](CN1CCC2(C)c3cccc(O)c3C[C@H]1C2(C)C)OCc1ccccc1 | 1289 nmol/L | 5.88 | > 100 | Mice (Mus musculus [6]): 40%
CN(c1nc2ccccc2s1)C1CCN(C[C@H](O)COc2ccc(F)c(F)c2)CC1 [LUBELUZOLE] | – | 6.69 | – | –
C[C@H](CN1CCC2(C)c3ccc(O)cc3C[C@@H]1C2(C)C)OCc1ccccc1 | 3177 nmol/L | 6.42 | 35.3 | –
C[C@@H](CN1CCC2(C)c3ccc(O)cc3C[C@@H]1C2(C)C)Oc1ccccc1 | 5799 nmol/L | 6.83 | > 30 | Animals (Mus musculus [6]): 0%

Compound | IC50 [1] | pKi [2] | ED50 (Mus musculus [3]; [13]) [mg/kg] | also measured
C[C@H](CN1CCC2(C)c3ccc(O)cc3C[C@H]1C2(C)C)OCc1ccccc1 | 2676 nmol/L | 5.91 | > 100 | Mice (Mus musculus [6]): 30%
CC12CCN(CCOCc3ccccc3)[C@H](Cc3c(O)cccc31)C2(C)C | 379 nmol/L | 7.70 | 2.1 | Ki [11]: > 10000 nM l-1; Ki [8]: 60 nM l-1; Ki [9]: 217 nM l-1; Ki [10]: > 10000 nM l-1
COc1ccc2c(c1)[C@]13CCCC[C@@H]1[C@H](C2)N(C)CC3 [DEXTROMETHORPHAN] | > 10000 nmol/L | 5.32 | – | inhibition [4]: 5%
COC(C)CN1CCC2(C)c3c(O)cccc3C[C@@H]1C2(C)C (stereo partly specified) | > 10000 nmol/L | 5.05 | – | inhibition [4]: 23%
C[C@H](CN1CCC2(C)c3cccc(O)c3C[C@@H]1C2(C)C)OCC1CCCCC1 | 1481 nmol/L | 6.62 | – | ED50 (Mus musculus [12]): > 30 mg/kg; Mice (Mus musculus [6]): 0%
COC(C)CN1CCC2(C)c3ccc(O)cc3C[C@@H]1C2(C)C (stereo partly specified) | > 10000 nmol/L | < 5.00 | – | ED50 (Mus musculus [3]): 0.7 mg/kg; inhibition [4]: 21%; inhibition [5]: 45%
C[C@@H](CN1CCC2(C)c3cccc(O)c3C[C@@H]1C2(C)C)OCC1CCCCC1 | 975 nmol/L | 6.68 | > 30 | Mice (Mus musculus [6]): 0%
COC(C)CN1CCC2(C)c3cc(O)ccc3C[C@@H]1C2(C)C (stereo partly specified) | > 10000 nmol/L | 5.22 | – | ED50 (Mus musculus [3]): 0.1 mg/kg; inhibition [4]: 29%
Cc1cccc(C)c1OCC(C)N (stereo unspecified) [MEXILETINE] | 47000 nmol/L | 4.64 | – | –
CC1[C@H]2Cc3c(O)cccc3C1(C)CCN2C[C@H](C)OCc1ccccc1 (stereo partly specified) | 134 nmol/L | 7.27 | 2.4 | –
C[C@H](CN1CCC2(C)c3ccc(O)cc3C[C@@H]1C2(C)C)Oc1ccccc1 | 6024 nmol/L | 6.18 | – | –
C[C@H](CN1CCC2(C)c3cccc(O)c3C[C@@H]1C2(C)C)OCc1ccccc1 | 922 nmol/L | 6.94 | 9.4 | Ki [7]: > 10000 nM l-1; Ki [8]: 500 nM l-1; Ki [9]: 391 nM l-1; Ki [10]: > 10000 nM l-1
CO[C@@H](C)CN1CCC2(C)c3cccc(O)c3C[C@@H]1C2(C)C | 3190 nmol/L | 6.11 | – | ED50 (Mus musculus [3]): 1 mg/kg
C[C@H](CN1CCC2(C)c3cccc(O)c3C[C@H]1C2(C)C)OCc1ccccc1 | 3772 nmol/L | 5.83 | > 100 | Mice (Mus musculus [6]): 40%
CO[C@H](C)CN1CCC2(C)c3cccc(O)c3C[C@@H]1C2(C)C | 4153 nmol/L | 5.48 | – | ED50 (Mus musculus [3]): 0.8 mg/kg
